In paper PMC4005002 (Anti-cancer drugs, 2013):
Where “and” joins values, the source holds several entries; their conditions need not be identical. Equal entries are not always repeated. Where two headings read alike, the source gives them in different places.

How the values were obtained:
[1] = Tem pharmacokinetics in whole blood; assay type: in vivo, human; details: for AUC(0-t): 0 to 24 hours post dose
[2] = test system: children and adolescents with refractory solid tumors; experiment: Phase I dose escalation of Tem in combination with VPA: toxicity; assay type: in vivo
[3] = test system: pediatric patients with recurrent/refractory solid tumors; details: cited from earlier work
[4] = cited from earlier work; for median Cmax: children
[5] = VPA serum/plasma levels during treatment; assay type: in vivo, human
HDAC activity in PBMC = experiment: Histone H4 acetylation in peripheral blood mononuclear cells; assay type: in vivo, human; details: data from subject 6, VPA with Tem
Summary of the method: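 PBMC isolated on Ficoll and stored at −80 C. Extracts normalized to cell number were run on SDS-PAGE and blotted with rabbit anti-tetra-acetyl H4 (1:2000) and anti-pan-H4 (1:1000). Scanned blots were quantified.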

histone acetylation = details: cited from earlier work
acetylated H4 = details: phase I study of VPA alone, half of the subjects; cited from earlier work

CO[C@H]1C[C@@H]2CC[C@@H](C)[C@@](O)(O2)C(=O)C(=O)N2CCCC[C@H]2C(=O)O[C@H]([C@H](C)C[C@@H]2CC[C@@H](OC(=O)C(C)(CO)CO)[C@H](OC)C2)CC(=O)[C@H](C)/C=C(\C)[C@@H](O)[C@@H](OC)C(=O)[C@H](C)C[C@H](C)/C=C/C=C/C=C/1C [Tem, Temsirolimus]
Peak Tem levels, range over patients ([1]; Tem 60 mg/m^2 dose level with VPA, both cycles): 757–1,220 ng/mL | Tmax ([1]; cycle 5, Tem 35 mg/m^2 IV weekly with VPA, median, N = 2): 30 min | Tmax ([1]; human, whole blood, iv, 35 mg/m^2): 39.6 min | AUC(0-t) ([1]; human, whole blood, iv, 35 mg/m^2, AUClast, cycle 1, Tem 35 mg/m^2 IV weekly with VPA, median, N = 3): 7550 ng·h/mL | AUC(0-t) ([1]; human, whole blood, iv, 60 mg/m^2, AUClast, cycle 1, Tem 60 mg/m^2 IV weekly with VPA, median, N = 2): 8330 ng·h/mL | half-life ([1]; human, whole blood, iv, T1/2, cycle 5, Tem 60 mg/m^2 IV weekly with VPA, N = 1): 504 min | tolerable dose of Tem with VPA ([2]; IV weekly with VPA PO TID): 35 mg/m^2/week | MTD of Tem in combination with VPA ([2]; IV weekly, VPA doses dropped using fatigue as endpoint): 35 mg/m2/wk | dose of Tem well tolerated / likely MTD when combined with VPA ([2]; IV weekly, only 3 patients treated at this dose): 35 mg/m^2 | mucositis at the lower dose ([2]; human, in vivo): mucositis limited to grade 1 or 2, with the exception of one subject with grade 3 | MTD of Tem as single agent ([3]; pediatric study): more than 150 mg/m^2 IV/week | MTD of Tem alone ([3]; phase I pediatric study): 150 mg/m^2 | median Cmax ([4]; Tem 25 mg/m^2 without VPA): 448 ng/mL | median Cmax ([4]; Tem 75 mg/m^2 without VPA): 442 ng/mL | Peak Tem levels, range ([4]; children who had received 75 mg/m^2 Tem without VPA): 369 to 630 ng/mL

CCCC(CCC)C(=O)O [VPA, Valproic Acid]
VPA levels with which toxicity seemed to correlate ([2]; Tem plus VPA): > 75 µg/mL | fatigue attributed to VPA ([2]; in vivo): dose-limiting fatigue | concentration at 24 h ([5]; human, plasma, oral): 52000 ng/mL | VPA level at grade 2 thrombocytopenia ([5]; one patient, resolved after holding VPA for 3 days): 56 µg/mL | VPA range ([5]; patient 1, Tem 60 mg/m^2): 26–72 (NA) mcg/mL | VPA level at time of grade 3 toxicity ([5]; patient 2, Tem 60 mg/m^2): 85 µg/mL and 112 µg/mL | VPA range ([5]; patient 2, Tem 60 mg/m^2): 78 to 112 µg/mL | VPA level at time of grade 3 toxicity ([5]; patient 3, Tem 60 mg/m^2): 91 µg/mL | VPA range ([5]; patient 3, Tem 60 mg/m^2): <10 to 91 µg/mL | VPA level at time of grade 3 toxicity ([5]; patient 4, Tem 35 mg/m^2): 108 µg/mL | VPA range ([5]; patient 4, Tem 35 mg/m^2): 68 to 108 µg/mL | VPA level at time of grade 3 toxicity ([5]; patient 5, Tem 35 mg/m^2): 87 µg/mL | VPA range ([5]; patient 5, Tem 35 mg/m^2): 13 to 87 µg/mL | VPA level at time of grade 3 toxicity ([5]; patient 6, Tem 35 mg/m^2): 78 µg/mL | VPA range ([5]; patient 6, Tem 35 mg/m^2): 22 to 78 µg/mL | VPA level at the time of maximum symptoms (grade 3 bilateral plantar pain) ([5]; subject #5, beginning of 4th month of treatment): 87 µg/mL | VPA plasma levels required to inhibit HDAC activity in PBMC (HDAC activity in PBMC): > 70 µg/dL | VPA levels needed before acetylation is significantly affected (histone acetylation): greater than 100 mcg/mL | VPA levels associated with increased acetylated H4 (acetylated H4): 55 to 100 µg/mL
